# Compounds with a hit are over-represented: about 2.7% of the library has one in this group of screens.
# ARFGAP1 inh – inhibits rat ARF GTPase activating protein 1; Q62848; Arfgap1-stimulated ARF1 GTP hydrolysis, GDP FP detection; inhibition, % at 16.5 µM; actives 0.26% (n = 360,000); AID 651572;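 active = inhibition above a per-plate limit, mean inhibition of low control wells plus 3 SD, cut at about 25% in these data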;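 also: 0% = DMSO wells with enzyme and 100% = wells lacking Arfgap1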
# Target sequence (Q62848 1-136 limits assumed): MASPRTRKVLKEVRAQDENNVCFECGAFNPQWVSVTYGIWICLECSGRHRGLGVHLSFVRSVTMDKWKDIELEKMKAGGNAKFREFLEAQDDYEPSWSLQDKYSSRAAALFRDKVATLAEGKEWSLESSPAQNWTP
#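 Material: truncated rat Arfgap1 GAP domain; Incubation: compound-enzyme preincubation 20 min, reaction 120 min, detection 60 min, 25 °C; Read-out: percent inhibition of Arfgap1-stimulated GTP hydrolysis; Technique: FP, GDP Alexa 633 tracer displaced from anti-GDP antibody, 620/688 nm; Controls: No-Arfgap1 wells (100%) versus DMSO full-reaction wells (0%); Replication: single well per compound.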
# PAFAH1B2 FP inh – blocks human PAF acetylhydrolase 1b catalytic subunit 2; P68402; recombinant PAFAH1B2, FP-rhodamine activity probe, fluorescence polarization; actives 1.2% (n = 340,000); inhibition, % at 3.39 µM;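 active = inhibition above the mean of all tested compounds plus 3 SD, cut at about 24% in these data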;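 also: 0% = enzyme with DMSO and 100% = wells lacking PAFAH1B2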
# pPAFAH inh – pPAFAH (human) enzyme inhibition. inhibition, % at 3.39 µM. recombinant pPAFAH, FP-rhodamine probe fluorescence polarization. AID 463082. actives 1.5% (n = 330,000). Q13093;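 active = inhibition above the mean inhibition across the screen plus 3 SD, cut at about 25% in these data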;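 also: inhibitors block binding of the rhodamine activity-based probe so polarization drops; 0% = enzyme with DMSO and 100% = wells lacking pPAFAH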
# Target sequence (Q13093 whole entry, looked up): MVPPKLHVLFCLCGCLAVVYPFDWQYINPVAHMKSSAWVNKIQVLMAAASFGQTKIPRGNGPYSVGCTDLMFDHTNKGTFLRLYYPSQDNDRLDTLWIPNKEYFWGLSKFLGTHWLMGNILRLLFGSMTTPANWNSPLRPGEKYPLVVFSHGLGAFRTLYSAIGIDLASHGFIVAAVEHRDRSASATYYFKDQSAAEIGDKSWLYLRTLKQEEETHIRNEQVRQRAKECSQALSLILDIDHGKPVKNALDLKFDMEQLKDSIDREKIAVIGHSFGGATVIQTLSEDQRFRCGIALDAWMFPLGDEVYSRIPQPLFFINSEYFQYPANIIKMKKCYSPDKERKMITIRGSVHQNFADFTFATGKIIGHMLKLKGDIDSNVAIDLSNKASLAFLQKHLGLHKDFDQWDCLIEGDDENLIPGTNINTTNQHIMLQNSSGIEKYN
# ASAP1 inh – ASAP1 ArfGAP inhibition; Q9ULH1; ASAP1-stimulated ARF1 GTP hydrolysis, GDP FP detection; inhibition, % at 16.5 µM; actives 0.19% (n = 360,000); AID 624377; in the data active = inhibition above about 25%;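 also: 0% = vehicle with enzyme and substrate and 100% = no enzyme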
# PAFAH1B3 FP inh – inhibitors of human PAFAH1B3 | Q15102 | recombinant PAFAH1B3, FP-rhodamine probe, fluorescence polarization | inhibition, % at 3.39 µM | actives 0.28% (n = 340,000);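 active = inhibition above the screen-wide average of all tested compounds plus 3 SD, cut at about 25% in these data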;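 also: 0% = enzyme with DMSO only and 100% = wells lacking PAFAH1B3 protein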
# PAFAH2 FP inh – PAFAH2 (human) inhibition | inhibition, % at 3.39 µM | recombinant PAFAH2, FP-rhodamine activity probe, fluorescence polarization | actives 0.99% (n = 340,000) | Q99487;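 active = inhibition above the mean over all tested compounds plus 3 SD, cut at about 30% in these data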;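 also: inhibitors block probe labeling of enzyme so polarization drops; 0% = enzyme with DMSO and 100% = wells lacking PAFAH2 protein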
# pPAFAH FP conf – confirmation of human plasma PAF acetylhydrolase (pPAFAH) inhibitors. inhibition, % at 3.39 µM. shares compounds with pPAFAH inh. AID 463230. recombinant pPAFAH, FP-Rh probe fluorescence polarization. actives 72% (n = 2,300);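 active = mean inhibition of the triplicate above the hit cutoff set for the earlier primary screen, cut at about 25% in these data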;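 also: 0% = enzyme with DMSO and 100% = wells lacking pPAFAH enzyme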
# * = called active by the depositor; . = no result given.
SMILES,ARFGAP1 inh,PAFAH1B2 FP inh,pPAFAH inh,ASAP1 inh,PAFAH1B3 FP inh,PAFAH2 FP inh,pPAFAH FP conf
CCCCNC(=O)/C=C1\Sc2ccccc2NC1=O,-7,7,3,11,0,4,.
CCOC(=O)c1cc(C#N)c(SCC(N)=O)[nH]c1=O,5,5,51*,8,19,9,1
Cc1ccccc1NS(=O)(=O)c1ccc(OCC(=O)N2CCCC2)cc1,15,-1,22,-13,-1,-23,.
N[C@@H](Cc1cc(I)c(Oc2cc(I)c(O)c(I)c2)c(I)c1)C(=O)O,.,.,44*,.,.,.,39*
O=C(CSc1nnc(-c2ccco2)c(-c2ccco2)n1)c1ccccc1,-19,10,54*,-5,12,33*,16
CCOC(=O)c1c(-c2ccc(C)c(C)c2)csc1NC(=O)C1CC=CCC1C(=O)O (stereo not given),0,2,41*,-1,-3,18,39*
O=C(COC(=O)c1ccc(O)cc1)Nc1ccc(N2CCCCC2)cc1,5,4,48*,20,4,60*,34*
CCNc1ccc(Br)cc(C(=O)/C=C/c2ccccc2Cl)c1=O,-3,3,46*,1,9,36*,28*
O=C(/C=C/c1ccco1)OCC(=O)c1ccc(OC(F)F)cc1,10,2,55*,-14,6,3,8
N#CCSc1ncnc2ccccc12,6,11,2,9,6,2,.
COC(=O)c1ccc(N)cc1O,3,-5,0,6,5,4,.
Oc1ccc(Cc2ccccc2Cl)c(O)c1,5,6,.,9,7,1,.
Cc1ccccc1N=Cc1cccc(O)c1O,.,9,32*,.,2,3,.
CN(C)CCCNC(=O)c1cc(C(=O)c2cccc(Cl)c2Cl)c[nH]1,-2,0,2,6,-3,9,.
COc1ccccc1-n1c(SCC(=O)Nc2cccc3ccccc23)nc(O)cc1=O,-2,0,38*,-12,1,-1,0
COc1ccc(C(=O)COC(=O)c2cccs2)cc1,-5,9,4,-2,4,12,.
N=C1/C(=C\c2ccc(-c3cccc(C(=O)O)c3)o2)C(=O)N=C2SC=C(c3ccccc3)N12,-16,31*,55*,4,29*,35*,49*
Cc1cc(C(=O)CSc2nc(N)cc(=O)[nH]2)c(C)n1CCc1ccc(F)cc1,2,-4,61*,14,-12,-9,62*
Cc1ccc(C(=O)n2nc(-c3ccccc3)nc2NCc2ccco2)cc1,-5,3,74*,-5,5,7,1
CC(C)C(=O)NC(c1cccs1)c1cc([N+](=O)[O-])c2cccnc2c1O (stereo not given),.,-5,84*,.,6,-4,79*
O=C(O)Cc1ccc(O)cc1,11,2,2,-3,8,5,.
O=C(N[C@@H](Cc1cccnc1)C(=O)N1CCC[C@H]1C(=O)NCCc1ccccc1Cl)C1CC1,-11,.,.,5,.,.,.
CN(C(=O)CSc1nc(O)cc(=O)n1C1CCCC1)c1ccccc1,7,4,48*,6,8,-9,8
COc1ccc(NS(=O)(=O)c2ccc3oc(SC)nc3c2)cc1,3,-2,16,-12,4,-12,.
C=CCNc1cccc2c1S(=O)(=O)N[C@@H](Cc1ccccc1)CO2,-6,.,.,-8,.,.,.
SMILES,ARFGAP1 inh,PAFAH1B2 FP inh,pPAFAH inh,ASAP1 inh,PAFAH1B3 FP inh,PAFAH2 FP inh,pPAFAH FP conf
Cc1cc(NC(=O)CSc2sc3c(O)cc(=O)[nH]c3c2C#N)ccc1Br,5,7,52*,7,9,-5,27*
O=C(NC(=S)NNC(=O)c1cc2ccccc2cc1O)c1ccco1,0,5,39*,1,15,16,37*
O=[N+]([O-])C1=C(Nc2cccc3ccccc23)CS(=O)(=O)C1,5,10,39*,4,7,3,4
CCOC(=O)CSc1nnc(-c2ccccc2NC(=O)c2ccccc2)o1,11,1,3,-1,-3,-23,.
Cn1nc(C(=O)OCC(=O)NCc2ccc(Cl)cc2Cl)c2ccccc2c1=O,6,.,.,-8,.,.,.
O=S(=O)(Nc1nc(-c2sccc2Cl)cs1)c1cc(Cl)ccc1Cl,.,4,47*,.,0,42*,51*
COc1cccc(NC(=O)N(C)C[C@H]2OCc3ccccc3-c3c(n(C)c4ccccc34)C(=O)N([C@H](C)CO)C[C@H]2C)c1,20,.,.,14,.,.,.
Cc1cn2c(=O)c3ncn(C4OC(CO)C(O)C4O)c3n(C)c2n1 (stereo not given),6,.,.,4,.,.,.
COC(=O)c1c(-c2ccc(OC)cc2)c2c(c3c4cc(OC)ccc4n(S(=O)(=O)c4ccc(C)cc4)c13)C(=O)N(C)C2,1,.,.,-9,.,.,.
C[C@H]1COC2=C1C(=O)C(=O)c1c2ccc2c1CCCC2(C)C,.,18,80*,.,28*,41*,74*
C[C@@H]1C=CCCO[C@]12C(=O)N(Cc1ccc(F)cc1)c1ccccc12,-4,.,.,-12,.,.,.
O=C(O)c1ccc(-n2cccc2/C=N\NC(=O)c2cc3cc(Br)ccc3o2)cc1,-6,3,48*,-4,12,26,25*
CN(C(=S)NC(=O)C1CC1)c1ccc(O)cc1,13,8,61*,-7,-2,-1,2
N#Cc1c(SCC(=O)Nc2cccc(C(F)(F)F)c2)sc2c(O)cc(=O)[nH]c12,-5,11,40*,1,13,18,11
C[C@H]1CN([C@@H](C)CO)C(=O)CCCn2nncc2CO[C@H]1CN(C)C(=O)C1CCCCC1,3,.,.,-3,.,.,.
CC(C)(C)OC(=O)C[C@@H]1C/C=C\C[C@@H](CC(=O)N(CCO)Cc2ccccc2)C(=O)NCCOC1=O,-4,-1,3,13,3,-7,.
O=C(CCNC(=O)c1ccco1)NCCN1C(=O)S/C(=C\c2ccc(F)cc2)C1=O,9,7,-2,-14,7,8,.
CCOC(=O)C1=C(C(=O)OCC)C2N(Cc3ccc(C#N)cc3)c3ccccc3[C@@]23C[C@@H](C(=O)OC)N(S(=O)(=O)c2c(C)noc2C)C3=N1 (stereo not given in full),-4,.,.,8,.,.,.

# Screens as filed in PubChem BioAssay.
